From ChEMBL document CHEMBL4145561, “Tiacumicin Congeners with Improved Antibacterial Activity from a Halogenase-Inactivated Mutant” (2018)
Values after ≈ are worked out from the molar mass of the structure shown.

Legend:
Format in all cases: functional
Staphylococcus aureus [1] = assay: Antimicrobial activity against methicillin-resistant Staphylococcus aureus isolate shhs-A1 by broth microdilution method
Outline: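 Minimal inhibitory concentration determined by broth microdilution in Mueller Hinton broth against methicillin-resistant S. aureus shhs-A1, one strain of an indicator panel that also included S. aureus ATCC 29213, B. thuringiensis SCSIO BT01, M. luteus SCSIO ML 01 and E. faecalis ATCC 29212.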

Enterococcus faecalis = assay: Antimicrobial activity against Enterococcus faecalis ATCC 29212 by broth microdilution method
Outline: (§1)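 Mueller Hinton broth microdilution; MIC read as the minimal inhibitory concentration. Run against a panel of indicator strains that included MRSA, S. aureus ATCC 29213, B. thuringiensis SCSIO BT01, M. luteus SCSIO ML 01 and E. faecalis ATCC 29212.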

Bacillus thuringiensis = assay: Antimicrobial activity against Bacillus thuringiensis SCSIO BT01 by broth microdilution method; outline: as §1
Staphylococcus aureus [2] = assay: Antimicrobial activity against Staphylococcus aureus ATCC 29213 by broth microdilution method; outline: as §1
Micrococcus luteus = assay: Antimicrobial activity against Micrococcus luteus SCSIO ML01 by broth microdilution method; outline: as §1

Row | Structure (SMILES) | MIC (Staphylococcus aureus [1]) [µg/mL] | MIC (Enterococcus faecalis) [µg/mL] | MIC (Bacillus thuringiensis) [µg/mL] | MIC (Staphylococcus aureus [2]) [µg/mL] | MIC (Micrococcus luteus) [µg/mL]
1 | CC[C@H]1/C=C(\C)[C@@H](O)C/C=C/C=C(\CO[C@@H]2O[C@H](C)[C@@H](O)[C@H](O)[C@@H]2OC)C(=O)O[C@H]([C@@H](C)O)C/C=C(C)/C=C(\C)[C@@H]1O[C@@H]1OC(C)(C)[C@@H](OC(=O)C(C)C)[C@H](O)[C@@H]1O | > 128 | > 128 | > 128 | > 128 | > 128
2 | CC[C@H]1/C=C(\C)[C@@H](O)C/C=C/C=C(\CO[C@@H]2O[C@H](C)[C@@H](OC(=O)c3c(C)cc(O)cc3O)[C@H](O)[C@@H]2OC)C(=O)O[C@H]([C@@H](C)O)C/C=C(C)/C=C(\C)[C@@H]1O[C@@H]1OC(C)(C)[C@@H](OC(=O)C(C)C)[C@H](O)[C@@H]1O | 16 (≈ 16.4 µM) | 64 (≈ 65.6 µM) | 8 (≈ 8.2 µM) | 16 (≈ 16.4 µM) | 16 (≈ 16.4 µM)
3 | CCc1cc(O)cc(O)c1C(=O)O[C@H]1[C@H](O)[C@H](OC)[C@H](OC/C2=C\C=C\C[C@H](O)/C(C)=C/[C@H](CC)[C@@H](O[C@@H]3OC(C)(C)[C@@H](OC(C)=O)[C@H](O)[C@@H]3O)/C(C)=C/C(C)=C/C[C@@H]([C@@H](C)O)OC2=O)O[C@@H]1C | > 128 | > 128 | 8 (≈ 8.32 µM) | 128 (≈ 133 µM) | 64 (≈ 66.6 µM)
4 | CCc1cc(O)cc(O)c1C(=O)O[C@H]1[C@H](O)[C@H](OC)[C@H](OC/C2=C\C=C\C[C@H](O)/C(C)=C/[C@H](CC)[C@@H](O[C@@H]3OC(C)(C)[C@@H](OC(=O)C(C)C)[C@H](O)[C@@H]3O)/C(C)=C/C(C)=C/C[C@@H]([C@@H](C)O)OC2=O)O[C@@H]1C | 2 (≈ 2.02 µM) | 16 (≈ 16.2 µM) | 1 (≈ 1.01 µM) | 2 (≈ 2.02 µM) | 2 (≈ 2.02 µM)
5 | CCc1cc(O)cc(O)c1C(=O)O[C@H]1[C@H](O)[C@H](O)[C@H](OC/C2=C\C=C\C[C@H](O)/C(C)=C/[C@H](CC)[C@@H](O[C@@H]3OC(C)(C)[C@@H](OC(=O)C(C)C)[C@H](O)[C@@H]3O)/C(C)=C/C(C)=C/C[C@@H](CC)OC2=O)O[C@@H]1C | > 128 | > 128 | 16 (≈ 16.7 µM) | > 128 | > 128
6 | CC[C@@H]1C/C=C(C)/C=C(\C)[C@H](O[C@@H]2OC(C)(C)[C@@H](O)[C@H](O)[C@@H]2O)[C@@H](CC)/C=C(\C)[C@@H](O)C/C=C/C=C(\CO[C@@H]2O[C@H](CO)[C@@H](O)[C@H](O)[C@@H]2O)C(=O)O1 | > 128 | > 128 | > 128 | > 128 | > 128
7 | CCc1cc(O)cc(O)c1C(=O)O[C@H]1[C@H](O)[C@H](OC)[C@H](OC/C2=C\C=C\C[C@H](O)/C(C)=C/[C@H](CC)[C@@H](O[C@@H]3OC(C)(C)[C@@H](OC(=O)C(C)C)[C@H](O)[C@@H]3O)/C(C)=C/C(C)=C/C[C@@H](CC)OC2=O)O[C@@H]1C | > 128 | > 128 | 4 (≈ 4.11 µM) | > 128 | > 128
8 | CCC(=O)O[C@H]1[C@H](O)[C@H](O)[C@H](O[C@H]2/C(C)=C/C(C)=C/C[C@@H]([C@@H](C)O)OC(=O)/C(CO[C@@H]3O[C@H](C)[C@@H](OC(=O)c4c(O)cc(O)cc4CC)[C@H](O)[C@@H]3OC)=C/C=C/C[C@H](O)/C(C)=C/[C@@H]2CC)OC1(C)C | 8 (≈ 8.2 µM) | 32 (≈ 32.8 µM) | 2 (≈ 2.05 µM) | 8 (≈ 8.2 µM) | 16 (≈ 16.4 µM)
9 | CCc1cc(O)cc(O)c1C(=O)O[C@H]1[C@H](O)[C@H](OC)[C@H](OC/C2=C\C=C\C[C@H](O)/C(C)=C/[C@H](CC)[C@@H](O[C@@H]3OC(C)(C)[C@@H](OC(=O)C(C)C)[C@H](O)[C@@H]3O)/C(C)=C/C(C)=C/C[C@@H](C(C)=O)OC2=O)O[C@@H]1C | > 128 | > 128 | 8 (≈ 8.1 µM) | > 128 | > 128
10 | CCc1c(Cl)c(O)c(Cl)c(O)c1C(=O)O[C@H]1[C@H](O)[C@H](OC)[C@H](OC/C2=C\C=C\C[C@H](O)/C(C)=C/[C@H](CC)[C@@H](O[C@@H]3OC(C)(C)[C@@H](OC(=O)C(C)C)[C@H](O)[C@@H]3O)/C(C)=C/C(C)=C/C[C@@H]([C@@H](C)O)OC2=O)O[C@@H]1C [FIDAXOMICIN] | 1 (≈ 0.945 µM) | 16 (≈ 15.1 µM) | 2 (≈ 1.89 µM) | 4 (≈ 3.78 µM) | 4 (≈ 3.78 µM)
11 | CCCc1cc(O)cc(O)c1C(=O)O[C@H]1[C@H](O)[C@H](OC)[C@H](OC/C2=C\C=C\C[C@H](O)/C(C)=C/[C@H](CC)[C@@H](O[C@@H]3OC(C)(C)[C@@H](OC(=O)C(C)C)[C@H](O)[C@@H]3O)/C(C)=C/C(C)=C/C[C@@H]([C@@H](C)O)OC2=O)O[C@@H]1C | 2 (≈ 1.99 µM) | 4 (≈ 3.99 µM) | 0.5 (≈ 0.498 µM) | 2 (≈ 1.99 µM) | 1 (≈ 0.997 µM)
12 | CCc1cc(O)cc(O)c1C(=O)O[C@H]1[C@H](O)[C@H](OC)[C@H](OC/C2=C\C=C\C[C@H](O)/C(C)=C/[C@H](CC)[C@@H](O[C@@H]3OC(C)(C)[C@@H](O)[C@H](O)[C@@H]3O)/C(C)=C/C(C)=C/C[C@@H](CC)OC2=O)O[C@@H]1C | > 128 | > 128 | 16 (≈ 17.7 µM) | > 128 | 8 (≈ 8.86 µM)
